# Measured values reported in ChEMBL document CHEMBL4706625, “Synthesis of Guaianolide Analogues with a Tunable α-Methylene-γ-lactam Electrophile and Correlating Bioactivity with Thiol Reactivity” (J Med Chem, 2020).
# The source made the active and inactive calls. No cut-off for these calls is given here.
# Tests used:
# [1] = Thiol-reactivity using La antigen containing reactive cysteine C245 at 0.5 mM incubated for 1 hr by MS analysis based ALARM MSPS analysis; details: 500 µM
# [2] = Thiol-reactivity using 13C-labeled La antigen containing reactive cysteine C245 at 400 uM at 37 degreeC for 90 mins in absence of DTT by 2D 1H-13C HMQC ALARM NMR spectroscopy; type: ADME; details: 1.5 h
# How it was run: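 ALARM NMR: compound (400 μM final) was incubated with 13C-methyl-labeled La antigen (50 μM final) at 37 °C for 90 min, without and with 20 mM DTT. Reactivity was scored from 13C-methyl chemical shift changes and attenuation of diagnostic peaks in 1H-13C HMQC spectra without DTT.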
# HEK293 [3] = assay: Inhibition of TNFalpha-induced canonical NF-kappaB signaling (unknown origin) expressed in HEK293 cells assessed as residual NF-kappaB activity at 7.5 uM pre-incubated for 30 mins followed by TNFalpha stimulation for 8 hrs by NF-kappaB-driven SEAP assay; type: cell-based; details: Homo sapiens, time 510.0 min
# How it was run: (§1)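 HEK293 cells stably carrying an NF-κB-driven SEAP reporter were grown in DMEM with 10% FBS, penicillin/streptomycin and 0.5 mg/mL G418 at 37 °C, 5% CO2. They were seeded at 5,000 cells/well 24 h ahead. Compounds (1–7.5 μM, 0.5% DMSO final) were added for 30 min, then TNF-α at 22.5 ng/mL final for 8 h. Secreted SEAP in the medium was quantified chemiluminescently, relative to the induced control set as 100%.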
# A549 [4] = assay: Inhibition of TNFalpha-induced canonical NF-kappaB signaling (unknown origin) expressed in human A549 cells assessed as residual NF-kappaB activity at 20 uM […] followed by TNFalpha stimulation for 8 hrs by NF-kappaB-driven luciferase reporter gene assay; type: cell-based; details: time 500.0 min
# A549 [5] = assay: Inhibition of TNFalpha-induced canonical NF-kappaB signaling (unknown origin) expressed in human A549 cells assessed as residual NF-kappaB activity at 10 uM […] by NF-kappaB-driven luciferase reporter gene assay; type: cell-based; details: time 500.0 min
# A549 [6] = assay: Inhibition of TNFalpha-induced canonical NF-kappaB signaling (unknown origin) expressed in human A549 cells at 20 uM […] by NF-kappaB-driven luciferase reporter gene assay; type: cell-based; details: time 500.0 min
# HEK293 [7] = assay: Inhibition of TNFalpha-induced canonical NF-kappaB signaling (unknown origin) expressed in HEK293 cells assessed as residual NF-kappaB activity at 7.5 uM pre-incubated for 30 mins followed by TNFalpha stimulation for 8 hrs by NF-kappaB-driven SEAP assay; details: Homo sapiens, time 510.0 min
# [8] = Toxicity in African green monkey Vero cells assessed as reduction in cell viability incubated for 48 hrs by Alamar blue assay; type: cell-based, Chlorocebus sabaeus
# A549 [9] = assay: Inhibition of TNFalpha-induced canonical NF-kappaB signaling (unknown origin) expressed in human A549 cells at 10 uM […] by NF-kappaB-driven luciferase reporter gene assay; type: cell-based; details: time 500.0 min
# HEK293 [10] = assay: Inhibition of TNFalpha-induced canonical NF-kappaB signaling (unknown origin) expressed in HEK293 cells at 7.5 uM pre-incubated for 30 mins followed by TNFalpha stimulation for 8 hrs by NF-kappaB-driven SEAP assay; type: cell-based; details: Homo sapiens, time 510.0 min
# How it was run: as §1
smiles,measurement,setting,value
CCN(CC)c1ccc2c(C)c(-c3ccc(N4C(=O)C=CC4=O)cc3)c(=O)oc2c1,Activity,[1],Active
same,Activity,[2],Active
C=C1C(=O)N(c2ccc(C(F)(F)F)cc2)[C@@H]2C3=C(c4ccccc4)C(=O)CC3=C(C)CC[C@@H]12 (relative stereo),Activity,[1],Not Active
same,Activity,HEK293 [3],44%
same,Activity,A549 [4],21%
same,Activity,[2],Not Active
same,Activity,A549 [5],62%
C=C1C(=O)O[C@@H]2[C@H]3O[C@]3(C)CC/C=C(\C)CC[C@@H]12,Activity,HEK293 [3],20%
same,Activity,A549 [5],53%
C=C1C(=O)N(C)[C@@H]2C3=C(c4ccccc4)C(=O)CC3=C(C)CC[C@@H]12 (relative stereo),inhibition,A549 [6],inactive
C=C1C(=O)N(C(C)=O)[C@@H]2C3=CC(=O)CC3=C(C)CC[C@@H]12 (relative stereo),Activity,HEK293 [3],19%
same,Activity,A549 [4],28%
same,Activity,A549 [5],59%
OC(Cn1cncn1)(Cn1cncn1)c1ccc(F)cc1F [FLUCONAZOLE],Activity,[1],Not Active
same,Activity,[2],Not Active
C=C1C(=O)N(c2ccccc2)[C@@H]2C3=C(c4ccccc4)C(=O)CC3=C(C)CC[C@@H]12 (relative stereo),inhibition,HEK293 [7],inactive
same,inhibition,A549 [6],inactive
C=C1C(=O)N[C@@H]2C3=CC(=O)CC3=C(C)CC[C@@H]12,inhibition,HEK293 [7],inactive
same,IC50 at 48 h,[8],> 200 µM
same,inhibition,A549 [6],inactive
C=C1C(=O)O[C@H]2C3=C(c4ccccc4)C(=O)CC3=C(C)CC[C@H]12,Activity,[1],Active
same,Activity,[2],Active
C=C1C(=O)N(S(=O)(=O)c2ccc(C)cc2)[C@@H]2C3=C(c4ccccc4)C(=O)CC3=C(C)CC[C@@H]12 (relative stereo),inhibition,A549 [9],100%
same,inhibition,HEK293 [10],100%
C=C1C(=O)N[C@@H]2C3=C(c4ccccc4)C(=O)CC3=C(C)CC[C@@H]12,inhibition,A549 [6],inactive
C=C1C(=O)N(c2ccc(OC)cc2)[C@@H]2C3=C(c4ccccc4)C(=O)CC3=C(C)CC[C@@H]12 (relative stereo),inhibition,HEK293 [7],inactive
same,inhibition,A549 [6],inactive
